# Reference: ChEMBL document CHEMBL3244043, “Nucleoside 5'-monophosphate analogues. Synthesis of 5'-sulfamino-5'-deoxynucleosides” (J Med Chem, 1978)
# Activity calls are given as the source filed them. No cut-off for these calls is given here.
# What was measured:
# [1] = Stability of the compound in NaOH assessed as cleavage of sulfamino group at 23 degC after 24 hrs; format: physicochemical
# Method in brief: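 Compound exposed to 0.1 M NaOH at 23 °C for 24 h, then examined for any cleavage of the 5'-sulfamino group.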
# [2] = Drug degradation in HCl assessed as hydrolysis of 5'-sulfamino group to form amino nucleoside at 23 degC after 24 hrs; format: physicochemical; settings: read-out: Drug degradation
# Method in brief: (§1)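 Compound held in 0.1 M HCl at 23 °C for 24 h. Hydrolysis reported as percent cleavage of the 5'-sulfamino group, giving the amino nucleoside, and of the glycosidic bond, giving adenine.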
# Human alphaherpesvirus 1 [3] = assay: Antiviral activity against Herpes simplex virus type 1 infected in African green monkey CV1 cells assessed as inhibition of viral replication at 1 x 10^-5 M relative to control; format: functional; settings: Human alphaherpesvirus 1, CV-1
# Human alphaherpesvirus 1 [4] = assay: Antiviral activity against Herpes simplex virus type 1 infected in African green monkey CV1 cells assessed as inhibition of viral replication at 1 x 10^-4 M relative to control; format: functional; settings: Human alphaherpesvirus 1, CV-1
# Enterococcus faecalis = assay: Antibacterial activity against Streptococcus faecalis assessed as growth inhibition at 1 x 10^-3 M relative to control; format: functional; settings: read-out: GI
# Escherichia coli [5] = assay: Antibacterial activity against Escherichia coli K-12 assessed as growth inhibition at 1 x 10^-3 M relative to control; format: functional; settings: read-out: GI
# Escherichia coli [6] = assay: Antibacterial activity against Escherichia coli B assessed as growth inhibition at 1 x 10^-3 M relative to control; format: functional; settings: read-out: GI
# L1210 [7] = assay: Cytotoxicity against mouse L1210 cells assessed as growth inhibition at 1 x 10^-3 M; format: functional, cell-based
# L1210 [8] = assay: Cytotoxicity against mouse L1210 cells assessed as cell growth at 1 x 10^-4 M; format: functional, cell-based
# [9] = Cytotoxicity against African green monkey CV1 cells assessed as effect on cell growth at 1 x 10^-4 M; format: cell-based; settings: chlorocebus aethiops, cv-1, 100 µM
# [10] = Drug degradation in HCl assessed as hydrolysis of glycosidic linkage to form adenine at 23 degC after 24 hrs; format: physicochemical; settings: read-out: Drug degradation; method in brief: as §1
# Human alphaherpesvirus 1 [11] = assay: Antiviral activity against Herpes simplex virus type 1 infected in African green monkey CV1 cells assessed as inhibition of viral replication at 10^-4 M; format: functional, organism-based; settings: CV-1
Structure (SMILES),Stability [1],degraded at 24 h [2] [%],inhibition at 10 µM (Human alphaherpesvirus 1 [3]) [%],inhibition at 100 µM (Human alphaherpesvirus 1 [4]) [%],inhibition of growth at 1000 µM (Enterococcus faecalis) [%],inhibition of growth at 1000 µM (Escherichia coli [5]) [%],inhibition of growth at 1000 µM (Escherichia coli [6]) [%],growth inhibition (GI) (L1210 [7]),Activity (L1210 [8]),Activity [9],degraded at 24 h [10] [%],inhibition (Human alphaherpesvirus 1 [11])
Cc1cn([C@H]2C[C@H](O)[C@@H](CNS(=O)(=O)O)O2)c(=O)[nH]c1=O,Stable,2.4,35,70,< 10,< 10,< 10,inactive,inactive,Non-toxic,,
Nc1ncnc2c1ncn2[C@@H]1O[C@H](CNS(=O)(=O)O)[C@@H](O)[C@H]1O,Stable,0.75,,,< 10,< 10,< 10,inactive,inactive,,16,inactive
